Calb FLC = C. albicans growth modulation with fluconazole; 300,000 tested, 0.57% active; C. albicans CaCi-2 (fluconazole-resistant clinical isolate) + fluconazole, Alamar Blue growth, 48 h; growth inhibition, % (no concentration beside the values);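 active = growth inhibition above about 58% in most replicates, limit read from the data, passing the limit was not always enough; inconclusive = exactly half the replicates above a set limit; inactive = most replicates below a set limit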;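 note: all wells also contain fluconazole at 8 µg/ml as a sub-toxic cotreatment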
T cruzi inh = T. cruzi replication inhibition | inhibition, % (concentration not given with the values) | AID 1885 | 300,000 tested, 1.4% active | T. cruzi beta-gal in NIH3T3, luminescence, 90 h;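 active = mean inhibition across valid replicates above about 55%, limit read from the data; inconclusive = mean below that limit but half or more replicates reach it; inactive = mean below it, under half of replicates reach it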;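 note: signal also drops with host cell toxicity which is not excluded here; higher percent means less beta-gal luminescence so fewer parasites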
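Read-out: Parasite load inhibition, % | Test system: Mouse NIH/3T3 fibroblasts infected with β-gal-expressing T. cruzi Tulahuen C4 | Amount: 5,000 cells/well | Medium: DMEM, 2% fetal bovine serum | Signal: GalScreen β-gal luminescence, detergent lysis, 60 min | Timing: 3 h attach, ≥90 h co-culture | Also added: Tulahuen C4 trypomastigotes, 5000/well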
SKKanGAS inh = blocks kanamycin growth of S. pyogenes SKKanGAS strain | BacTiter-Glo, 6 h | inhibition, % at 7.5 µM | 300,000 tested, 1.3% active;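 active = mean replicate score, as percent of positive control median, at least 50; inconclusive = mean below 50 but one replicate at or above 50; inactive = mean and every replicate below 50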;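 note: strain carries kanamycin resistance gene driven by streptokinase promoter and grows in 40 µg/ml kanamycin; loss of luminescence reflects streptokinase promoter inhibition or plain growth inhibition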
Mdm2 MdmX PPI = human Mdm2/MdmX binding inhibition; O15151+Q00987; SaOS-2 split-luciferase Mdm2/MdmX complementation, luminescence; inhibition, % at 8 µM; 330,000 tested, 3% active; AID 485346;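 active = inhibition of at least 50% at 8 µM in the primary screen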
Target sequence (O15151 whole entry, looked up): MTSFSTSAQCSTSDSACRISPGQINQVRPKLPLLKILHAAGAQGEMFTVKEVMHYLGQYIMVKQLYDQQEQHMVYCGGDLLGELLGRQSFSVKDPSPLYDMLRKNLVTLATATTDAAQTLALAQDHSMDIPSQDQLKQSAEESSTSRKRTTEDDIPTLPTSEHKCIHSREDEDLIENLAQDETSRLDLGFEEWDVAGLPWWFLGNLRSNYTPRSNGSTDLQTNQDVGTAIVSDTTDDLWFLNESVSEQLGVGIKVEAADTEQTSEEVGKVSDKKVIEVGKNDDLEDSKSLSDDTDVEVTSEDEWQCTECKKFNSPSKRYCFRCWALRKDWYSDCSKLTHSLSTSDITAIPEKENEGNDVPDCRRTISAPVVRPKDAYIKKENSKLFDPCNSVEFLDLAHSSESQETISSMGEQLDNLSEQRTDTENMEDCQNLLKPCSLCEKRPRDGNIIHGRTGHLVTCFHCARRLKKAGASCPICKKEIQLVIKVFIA
Target sequence (Q00987 whole entry, looked up): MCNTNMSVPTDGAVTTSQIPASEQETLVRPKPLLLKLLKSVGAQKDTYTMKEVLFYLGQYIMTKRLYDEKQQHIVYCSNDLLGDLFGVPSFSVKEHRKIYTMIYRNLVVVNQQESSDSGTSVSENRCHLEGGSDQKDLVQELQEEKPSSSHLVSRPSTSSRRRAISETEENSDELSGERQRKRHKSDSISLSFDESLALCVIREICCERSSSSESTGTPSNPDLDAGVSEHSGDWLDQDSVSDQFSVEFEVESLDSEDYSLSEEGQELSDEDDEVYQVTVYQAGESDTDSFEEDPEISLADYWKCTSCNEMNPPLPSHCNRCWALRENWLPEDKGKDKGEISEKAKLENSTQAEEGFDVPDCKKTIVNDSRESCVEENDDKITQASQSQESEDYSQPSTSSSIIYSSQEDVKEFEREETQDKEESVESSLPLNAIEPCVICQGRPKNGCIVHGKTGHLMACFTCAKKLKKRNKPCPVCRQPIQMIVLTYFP
CSC inhib = cancer stem cell inhibition. inhibition, % at 7.5 µM. cancer stem cell-like cells viability, luminescence. 300,000 tested, 1.1% active; in the data active = inhibition above about 75%; inconclusive = no clear call, values can overlap the other calls; tested in HMLE shEcad cells
Beta cell apopt = beta cell apoptosis inhibition | protection from apoptosis, % (test concentration not listed) | 300,000 tested, 0.8% active | AID 435005 | INS-1E cytokine-induced death, ATP luminescence, 48 h; percent of positive-control rescue, neutral wells zero;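 active = Every replicate reaches about 75%, or at least half do and their mean reaches it too, limit read from the data; inconclusive = At least half of replicates reach the limit but their mean does not; inactive = Under half of replicates reach the limit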;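 note: higher means more ATP so stronger rescue from cytokine killing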
A number is an active result; n = inactive; u = inconclusive; x = no result given. Only some compounds are listed: those with a hit (about 5.7% of all), similar ones and a draw of the others.

SMILES	Calb FLC	T cruzi inh	SKKanGAS inh	Mdm2 MdmX PPI	CSC inhib	Beta cell apopt
CN1CCN(C2=C(NS(=O)(=O)c3cccs3)C(=O)c3ccccc3C2=O)CC1	n	n	n	n	n	93
O=C(O)c1ccc(N=Nc2c(O)[nH]c3ccc(Br)cc23)cc1	n	n	71	n	n	n
Cc1ccc2nc(-c3ccsc3)c(NC3CCCC3)n2c1	n	n	n	n	n	n
O=C(Nc1ccc(S(=O)(=O)N2CCOCC2)cc1)c1cccnc1	n	x	n	n	n	n
Cc1cc(Cl)ccc1NC(=O)C1COc2ccccc2O1 (configuration not stated)	n	n	n	n	n	n
CC1=NN(C(N)=S)C(=O)C1N=Nc1ccc(Cl)cc1Cl (configuration not stated)	n	n	n	n	n	n
CCCc1cc(=O)[nH]c(SCC(=O)Nc2sc(C(N)=O)c(C)c2C(=O)OCCOC)n1	x	x	x	n	94	n
COc1ccc(CN2CCN(Cc3cc4ccccc4o3)CC2CCO)cc1C (configuration not stated)	n	55	n	n	n	x
CC(=O)N(c1ccccc1C)C1CCCC1	u	n	n	n	n	n
CCc1nnc(NC(=O)c2sc3nc4cc(C)ccc4cc3c2N)s1	n	n	93	n	n	n
COc1ccc(CNC(=O)C2CCC(CNS(=O)(=O)c3ccccc3)CC2)cc1 (configuration not stated)	n	n	n	n	n	n
Fc1ccc(NC(=S)N2CCn3cccc3C2c2cccnc2)cc1 (configuration not stated)	n	71	n	n	n	n
COc1cccc(N2C(N)=NC(N)=NC2(C)C)c1	n	n	95	n	n	n
COc1ccc2[nH]c3c(=O)n(N)c(=O)[nH]c3c2c1	n	n	n	n	n	n
CC1=CC(=O)c2ccccc2C1=O	x	n	n	n	n	n
CC(C)C(=O)NC(=S)N(Cc1ccccc1)Cc1ccccc1	u	n	n	n	n	n
CC(Oc1cc2oc(=O)c3c(c2cc1Cl)CCC3)C(=O)NCc1ccccn1 (configuration not stated)	n	n	n	n	n	n
Cc1ccc2c(c1)S/C(=C\c1cccc[n+]1C)N2CCO	n	n	n	n	n	n
CCCC[n+]1c(-c2ccc(Cl)cc2Cl)csc1Nc1ccccc1	n	n	n	n	n	n
O=[N+]([O-])c1ccc2c(c1)[nH]c(=S)n2-c1ccccc1	85	n	n	n	n	n
Cc1ccc(C(=O)O[C@H](C(=O)O)[C@H](OC(=O)c2ccc(C)cc2)C(=O)O)cc1	n	n	n	n	n	n
COC(=O)c1ccc(NC(=O)CCN2CCN(Cc3ccccc3)CC2)cc1	n	65	n	n	n	n
CNc1nc(-c2ccccn2)nnc1-c1ccccc1	n	n	n	n	n	n
COc1ccc(/C=C2\SC(=S)NC2=O)cc1OS(=O)(=O)c1ccc(NC(C)=O)cc1	u	n	n	x	x	x
Cc1cc(Cl)ccc1OCC(O)CNCCc1ccc(S(N)(=O)=O)cc1 (configuration not stated)	n	n	n	n	n	n
SMILES	Calb FLC	T cruzi inh	SKKanGAS inh	Mdm2 MdmX PPI	CSC inhib	Beta cell apopt
COc1ccc(-c2oc3ccc(N4CCOCC4)cc3c2C#CCO)cc1	n	n	n	n	97	x
CC(C)Oc1ccc(C(=O)NC2CCN(Cc3ccccc3)CC2)cc1	n	n	n	n	n	n
c1ccc(CNc2nc(-c3cccnc3)nc3ccccc23)cc1	n	n	n	n	n	n
O=C(CCNC(=O)c1ccccc1Cl)Nc1ccc(Cl)c(C(F)(F)F)c1	n	n	n	n	n	n
CC[C@]12c3[nH]c4cc(CCC(=O)N(C)C)ccc4c3CCN1C(=O)[C@@H](CC(=O)NCCc1ccccn1)C[C@@H]2C(=O)N1CCN(C(=O)c2ccco2)CC1	x	x	x	n	x	x
CCOc1ccc(CN2CCN(Cc3[nH]c4ccc(OC)cc4c3C)CC2CCO)cc1 (configuration not stated)	n	72	n	n	n	x
CCc1ccc(N2CC(C)Cn3c2nc2c3c(=O)[nH]c(=O)n2C)cc1 (configuration not stated)	n	n	n	n	n	n
CC1(C)S[C@@H]2[C@H](NC(=O)COc3ccccc3)C(=O)N2C1C(=O)OCc1cc2ccccc2n1S(=O)(=O)c1ccccc1 (some centres not stated)	n	n	78	x	n	n
CCN(CC)S(=O)(=O)c1cc(NC(=O)C2CC(=O)N(Cc3ccccc3)C2)ccc1Cl (configuration not stated)	x	x	x	n	x	n
Cc1ccccc1Cn1cc(NC(=O)CCCn2nc([N+](=O)[O-])cc2C)cn1	n	n	n	n	n	n
COc1ccc(NC(=O)COC(=O)c2c3c(nc4ccccc24)CCCC3)cc1Cl	n	n	61	n	n	n
COc1ccc2sc(-c3ccc(SC)cc3)c(C#CC(C)(C)O)c2c1	x	x	x	n	105	n
CSc1ccccc1C(=O)C1CCCN(Cc2cnn(-c3ccccc3)c2)C1 (configuration not stated)	n	74	n	n	n	n
Cc1cc(Cl)ccc1OCC(=O)NNC(=O)CCOc1ccccc1	x	x	x	n	x	n
CCN(Cc1ccncc1)C(=O)c1cc(COc2ccc(F)cc2F)on1	n	n	n	n	x	x
CC1CN(C(=S)Nc2cccc(Cl)c2Cl)CC(C)O1 (configuration not stated)	n	n	n	n	n	n
CCn1c2ccccc2c2cc(NC(=O)c3cc(OC)cc(OC)c3)ccc21	n	n	n	n	84	n
CC(C)N1CCN(Cc2ccc(-c3ccccc3Cl)o2)CC1CCO (configuration not stated)	x	64	x	n	n	n
CCN(CC)S(=O)(=O)c1ccc(N/N=C/c2cccnc2)nc1	n	n	n	n	n	n
Oc1ccccc1C1OCC2(CO1)COC(c1ccccc1O)OC2 (configuration not stated)	n	n	n	n	n	n
N#C/C(=C(/O)COc1ccc(Cl)cc1)c1nc2ccccc2s1	94	n	90	n	99	n
Cc1ccc2c(N)c(C(=O)N(c3ccccc3)c3ccccc3)sc2n1	n	66.9	n	n	n	n
Cc1onc(-c2c(Cl)cccc2Cl)c1C(=O)NC1C(=O)N2C1SC(C)(C)C2C(=O)O (configuration not stated)	n	n	79	n	n	n
COc1cc2c(cc1OC)C(c1cccs1)N(C(=O)c1ccc(S(=O)(=O)N(C)C)cc1)CC2 (configuration not stated)	n	n	n	n	n	n
CC(C)c1cccc(C(C)C)c1OC(=O)[C@H]1OC(C(C)(C)C)=C[C@@H]1c1ccccc1	x	x	x	n	n	111
